Test results reported in BindingDB's records for doi:10.1021/acs.jmedchem.5b01146 (University of California Irvine, 2016).

Target: Cytochrome P450 3A4 (Homo sapiens, UniProt P08684)
Assay: Binding affinity to C-terminal four-histidine tagged human CYP3A4delta3 to 24 residues expressed in Escherichia coli assessed as spectral dissociation constant by spectrophotometric method
Procedure, shortened: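 Purified recombinant CYP3A4 titrated in 50 mM phosphate pH 7.4 with 20% glycerol and 1 mM DTT, adding small aliquots of compound in DMSO (final solvent <2%). Absorbance spectra recorded on a spectrophotometer. Ks obtained by one- or two-site saturation fitting of absorbance change versus ligand concentration.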

Chain of Cytochrome P450 3A4 (P08684 whole entry, the tested form may be a part): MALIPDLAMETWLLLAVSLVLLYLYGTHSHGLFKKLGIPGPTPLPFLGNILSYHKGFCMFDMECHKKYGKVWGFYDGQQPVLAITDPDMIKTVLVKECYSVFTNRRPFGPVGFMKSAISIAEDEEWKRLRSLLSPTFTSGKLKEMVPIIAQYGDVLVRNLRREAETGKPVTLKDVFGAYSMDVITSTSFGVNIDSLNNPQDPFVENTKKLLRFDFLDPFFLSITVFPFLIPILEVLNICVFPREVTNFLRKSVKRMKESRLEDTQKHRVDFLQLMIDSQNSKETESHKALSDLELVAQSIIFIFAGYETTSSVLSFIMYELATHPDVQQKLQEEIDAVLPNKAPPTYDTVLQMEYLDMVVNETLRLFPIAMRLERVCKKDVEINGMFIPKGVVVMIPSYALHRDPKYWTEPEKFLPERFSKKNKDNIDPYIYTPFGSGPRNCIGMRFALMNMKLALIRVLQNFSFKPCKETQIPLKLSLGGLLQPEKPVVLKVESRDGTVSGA

Row | SMILES | Kd [µM]
1 | CC(C)(C)OC(=O)NCCCCCC(=O)NCc1cccnc1 | 105
2 | c1ccncc1 [CHEBI:16227] | 4500
